Screening data as filed in PubChem.
An excerpt weighted towards active compounds, which were near 2.3% of everything screened.
Beta cell apopt = beta cell apoptosis inhibition; AID 435005; protection from apoptosis, % (test concentration not listed); 300,000 compounds, 0.8% hits; INS-1E cytokine-induced death, ATP luminescence, 48 h; percent of positive-control rescue, neutral wells zero;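 active means Every replicate reaches about 75%, or at least half do and their mean reaches it too, limit read from the data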;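 further: 0% = cytokine-treated negative control wells and 100% = positive control rescue; higher means more ATP so stronger rescue from cytokine killing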
Bfl-1 A1 inh = inhibitors of the anti-apoptotic protein A1, read as caspase activation | AID 2462 | caspase activation, % (concentration not given with the values) | MEF A1-2A-BIM cells, Caspase-Glo 3/7 luminescence, 3 h; percent of clofoctol response, vehicle zero | 330,000 compounds, 0.066% hits;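 active means over half of replicate activation scores above 10%, or exactly half above 10 with the replicate mean above 10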
T cruzi inh = blocks replication of Trypanosoma cruzi; AID 1885; inhibition, % (no concentration beside the values); 300,000 compounds, 1.4% hits; T. cruzi beta-gal in NIH3T3, luminescence, 90 h;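 active means mean inhibition across valid replicates above about 55%, limit read from the data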;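 further: signal also drops with host cell toxicity which is not excluded here; 0% = plate median of DMSO wells and 100% = zero luminescence signal; higher percent means less beta-gal luminescence so fewer parasites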
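System – NIH/3T3 host cells with β-galactosidase reporter T. cruzi · Doses – single 50 nL compound addition per well in DMSO · Reagent – 5000 T. cruzi trypomastigotes/well · Medium – Low-serum DMEM with 2% FBS · Timing – ≥90 h infection period, 3 h prior cell attachment · Evaluation – parasite load inhibition, % · Technique – GalScreen luminescence, 60 min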
HIF act = HIF pathway transcriptional activation; U2OS HRE-luciferase reporter, luminescence; normalized: DMSO 0%, desferrioxamine 100%; activation, % at 7.5 µM (by protocol); 300,000 compounds, 0.32% hits; AID 1910;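 active means mean activation of at least 10% of the iron chelator positive control signal, with at least half of replicates also reaching 10%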
KLF5 inhibitor = kruppel-like factor 5 inhibition. DLD-1 KLF5 promoter-luciferase reporter, luminescence. inhibition, % at 5 µM. 290,000 compounds, 0.23% hits. AID 1700;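 active means inhibition above a per-plate limit of that plate's mean compound inhibition plus 3 SD, cut at about 60% in these data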;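 further: 0% = DMSO wells and 100% = LY294002 at 200 µM; higher means less KLF5 promoter-driven luciferase light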
* marks the source's active call; other numbers are inactive results; ? = inconclusive; / = no result given.

SMILES	Beta cell apopt	Bfl-1 A1 inh	T cruzi inh	HIF act	KLF5 inhibitor
Cc1nnsc1C(=O)N/N=C/c1ccccc1	6.7	0.0	-12.7	0.0	14.3
O=C(CCC(=O)c1ccc(F)cc1)NCC1(N2CCCCC2)CCCCC1	6.7	0.2	/	/	/
CCCCCCCCCn1c2c(c(=N)c3c1CCC3)CCC2	108.9*	-1.2	47.6	-1.7	52.3
O=C(Cn1cnc2cc([N+](=O)[O-])ccc2c1=O)Nc1ccccc1-c1ccccc1	1.6	0.0	58.1*	-1.1	-4.3
CC1CN(C(=O)CCC(=O)NCc2ccc(Cl)cc2)c2ccccc2O1 (stereo unspecified)	-3.1	0.3	-7.3	-0.1	3.0
Cc1cc(Cl)ccc1OCC(=O)N1CCCCC1	2.5	-1.2	-1.4	1.8	-64.5
COc1ccccc1/C=C(/NC(=O)c1ccccc1)C(=O)NCCN1CCOCC1	-6.3	0.0	6.7	1.0	-11.0
Cc1nn(-c2ccc([N+](=O)[O-])cc2)c2c1C(c1ccc(OC(F)F)cc1)N1C(=N2)C(=O)Nc2ccccc21 (stereo unspecified)	38.7	0.3	90.9*	-0.4	-26.7
O=C(CNC(=O)c1ccccc1Br)N/N=C/c1ccccc1O	-0.1	?	-3.0	3.0	-15.2
CCOc1cc(/C=C2\CCn3c2nc2cc(Cl)ccc2c3=O)ccc1O	6.9	0.6	25.9	-1.1	-23.7
CNC(=S)/N=C/NOCc1ccc(Cl)cc1Cl	/	-0.3	74.5*	-0.2	-0.9
Cc1ccc(NC(=O)c2cc3c(s2)CCCC3)cc1S(=O)(=O)Nc1ccccc1Cl	16.3	0.1	18.7	-0.3	33.5
Cn1c(CCn2ccccc2=O)nc2cc(NC(=O)COc3ccccc3)ccc21	/	-0.3	-12.2	0.2	-16.8
Cn1nc(CC(=O)Nc2ccc3c(c2)OCCO3)c2ccccc2c1=O	75.4*	-0.8	24.7	1.1	17.5
CC(=O)c1ccc(OCC(O)COc2ccc(C(C)=O)cc2)cc1	2.7	-0.3	5.4	-0.2	-14.2
COc1cc(-c2nc3ccc(C)cn3c2NCc2ccccc2)ccc1SC1CCCCC1	109.9*	0.9	42.3	0.2	/
O=C(COC(=O)C1CCCC1)Nc1ncc(Cl)cc1Cl	-0.9	-0.3	-10.9	-0.2	/
COc1ccc(S(=O)(=O)N2CCOC2CNC(=O)C(=O)NCCCN2CCOCC2)cc1OC (stereo unspecified)	1.6	-0.5	-25.3	0.5	-1.8
CCOC(=O)c1c(-c2ccccc2)oc2ccc(OCC(O)CNCCN(C)C)cc12 (stereo unspecified)	19.3	0.0	78.5*	-21.6	-21.7
O=C(Nc1ccc(Cl)c([N+](=O)[O-])c1)c1ccc(NCCCN2CCOCC2)c([N+](=O)[O-])c1	12.2	-0.6	55.2*	-0.5	-27.1
Cc1onc(-c2c(Cl)cccc2Cl)c1C(=O)N/N=C(\N)COc1ccc(Cl)cc1	91.4*	-0.3	40.6	3.7	-12.3
CN1CCN(c2ccc(S(=O)(=O)N3CCCCC3)cc2NC(=O)c2ccc(C#N)cc2)CC1	-3.4	-0.7	55.7*	-41.4	-14.5
O=c1c2cc(Br)ccc2[nH]c(=S)n1Cc1ccccc1	/	0.0	-6.2	-1.3	-31.3
Fc1ccc(N2CCN(Cc3c[nH]c4ccccc34)CC2)cc1	91.1*	1.0	73.2*	-0.4	-12.1
COc1ccc(C(=O)NC2CCc3ccccc32)cc1OC1CCN(C(C)C)CC1 (stereo unspecified)	1.8	0.5	13.6	1.0	-28.8
SMILES	Beta cell apopt	Bfl-1 A1 inh	T cruzi inh	HIF act	KLF5 inhibitor
CC(C)(C)c1ccc(NC(=O)Cn2cnc3cc([N+](=O)[O-])ccc3c2=O)cc1	/	0.8	71.5*	-0.2	-22.2
COc1ccc(/C=C/CN2CCCC(CCC(=O)NCc3ccc(F)c(F)c3)C2)cc1 (stereo unspecified)	-1.8	0.2	67.9*	-0.2	6.0
Cc1cccc(NC(=S)NC(NC(=O)OCc2ccccc2)C(Cl)(Cl)Cl)c1 (stereo unspecified)	9.9	-0.1	57.0*	0.2	-20.2
Cc1c(Cl)cccc1NC(=O)CCCn1cnc([N+](=O)[O-])n1	/	/	56.0*	-0.1	-31.4
O=C(c1cc(C2CC2)on1)N1CCN(C(c2ccccc2)c2ccccc2)CC1	8.7	-1.2	25.5	-0.3	-36.6
NS(=O)(=O)c1ccc(N/N=C/c2cn(-c3ccccc3)nc2-c2ccccc2)c([N+](=O)[O-])c1	91.1*	5.8*	39.5	-0.2	-7.1
COc1cc(C2C(C#N)=C(N)Oc3cc4c(cc32)OCO4)cc(OC)c1OC (stereo unspecified)	63.8	0.9	24.8	2.5	85.7*
Cc1ccc(S(=O)(=O)N(C)CC(=O)Nc2cccnc2)cc1	-7.6	0.3	-5.7	0.5	-4.4
CCC(C)n1ncn(-c2ccc(N3CCN(c4ccc(OCC5COC(Cn6cncn6)(c6ccc(Cl)cc6Cl)O5)cc4)CC3)cc2)c1=O (stereo unspecified)	-1.7	0.6	54.5*	-0.3	-32.8
O=C(Nc1cccc(Cl)c1)Nc1nc(-c2ccc(Cl)cc2)cs1	43.4	0.2	?	0.4	-28.1
CCCc1cc(=O)oc2c(C)c(OCC(=O)Nc3cccnc3)ccc12	-3.8	?	-3.9	-1.1	-19.2
CCCCNc1c(-c2cccc(-c3ccc(OC)cc3)c2)nc2cc(C)ccn12	55.6	-0.8	/	/	/
COc1cc(C(=O)Nc2ccc3c(c2)N(C(=O)CCN(C)C)c2ccccc2CC3)cc(OC)c1OC	1.4	-2.1	78.7*	-0.2	-38.8
CCn1c(C(=O)NCc2cccnc2)cc2sc(Cl)cc21	-3.3	0.3	61.7*	0.2	-40.5
CC(C)[C@H](NC(=O)C1CCN(S(=O)(=O)c2ccc(F)cc2)CC1)C(=O)NCc1ccco1	-3.6	-0.6	9.9	-0.3	-37.7
